Experimental data published in ChEMBL document CHEMBL1926649, “New cholesterol esterase inhibitors based on rhodanine and thiazolidinedione scaffolds” (Bioorg Med Chem, 2011).

Assays:
[1] = Inhibition of pig pancreatic cholesterol esterase preincubated for 5 mins by spectrophotometry; design: species or system Sus scrofa
In short: (§1)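 Porcine CEase in 100 mM sodium phosphate, 100 mM NaCl, pH 7.0, with 6 mM taurocholate (final), 3% acetonitrile, 3% DMSO. Inhibitor pre-mixed with 200 µM pNPB for 5 min at 25 °C. Reaction started with enzyme (10 ng/mL final), A405 followed for 6 min. Rates taken from linear steady-state turnover. Duplicates at five inhibitor concentrations. Residual activity at infinite [I] and IC50 come from non-linear regression of rate versus [I].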

[2] = Mixed inhibition of pig pancreatic cholesterol esterase preincubated for 5 mins by specific velocity plot analysis; design: species or system Sus scrofa
In short: (§2)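 Porcine CEase, pNPB hydrolysis read at 405 nm, 25 °C, pH 7.0 phosphate/NaCl buffer with 6 mM taurocholate. Quadruplicates covered five inhibitor levels (2–10 µM) crossed with five substrate levels (100–300 µM), after a 5 min preincubation. The uninhibited rate at 200 µM substrate was set to 100%. Ki, α and β come from replots of specific velocity using σ/[1+σ], with σ = [S]/Km and a separately determined Km.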

Acetylcholinesterase = Acetylcholinesterase (Electrophorus electricus, UniProt O42275); assay: Inhibition of Electrophorus electricus acetylcholinesterase preincubated for 15 mins by spectrophotometry
Acetylcholinesterase, sequence (O42275 whole entry): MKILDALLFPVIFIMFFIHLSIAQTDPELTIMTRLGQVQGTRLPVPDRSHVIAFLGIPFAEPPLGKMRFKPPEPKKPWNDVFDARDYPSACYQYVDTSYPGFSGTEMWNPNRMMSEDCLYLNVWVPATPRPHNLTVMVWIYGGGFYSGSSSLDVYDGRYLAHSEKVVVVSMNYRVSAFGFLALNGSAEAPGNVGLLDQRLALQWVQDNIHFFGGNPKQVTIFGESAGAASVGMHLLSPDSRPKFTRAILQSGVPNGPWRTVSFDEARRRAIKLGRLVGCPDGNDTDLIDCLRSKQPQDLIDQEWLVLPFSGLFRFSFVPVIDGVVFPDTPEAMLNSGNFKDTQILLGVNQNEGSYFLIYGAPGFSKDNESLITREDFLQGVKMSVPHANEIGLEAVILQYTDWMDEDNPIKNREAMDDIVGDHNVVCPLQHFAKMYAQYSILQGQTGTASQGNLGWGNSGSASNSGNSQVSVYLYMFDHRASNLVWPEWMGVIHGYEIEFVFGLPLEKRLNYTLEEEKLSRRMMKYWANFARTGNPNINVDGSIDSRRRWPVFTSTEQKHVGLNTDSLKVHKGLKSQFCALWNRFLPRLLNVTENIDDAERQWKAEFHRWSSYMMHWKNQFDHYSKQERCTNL

Sus scrofa [3] = species on record: Sus scrofa; assay: Inhibition of pig pancreatic cholesterol esterase assessed as residual enzyme activity at infinite compound concentration preincubated for 5 mins by spectrophotometry; in short: as §1
Sus scrofa [4] = species on record: Sus scrofa; assay: Ratio of binding affinity to free pig pancreatic cholesterol esterase to binding affinity to substrate-bound pig pancreatic cholesterol esterase; in short: as §2
[5] = Selectivity ratio of IC50 for Electrophorus electricus acetylcholinesterase to IC50 for pig cholesterol esterase
In short: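 IC50 ratio taken between two assays. AChE: E. electricus enzyme, 15 min preincubation, ATCh 500 µM with DTNB, read at 412 nm, pH 7.3. Porcine CEase: 10 ng/mL, 5 min preincubation of inhibitor with substrate, pNPB 200 µM with taurocholate 6 mM, read at 405 nm, pH 7.0.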

SMILES: CCCc1ccccc1OCC(O)COc1ccc(/C=C2\SC(=S)NC2=O)cc1 (racemic)
- IC50 [1]: 1.76 µM
- Ki [2]: 1.22 µM
- IC50 (Acetylcholinesterase): 5.14 µM
- Activity (Sus scrofa [3]): 18%
- Ratio (Sus scrofa [4]): 5.5

SMILES: CCCc1ccccc1NC(=O)[C@H](COC(C)(C)C)NC(=O)c1ccc(/C=C2\SC(=S)NC2=O)cc1
- IC50 [1]: 6.07 µM
- IC50 (Acetylcholinesterase): 21.6 µM

SMILES: CCCc1ccccc1NC(=O)[C@H](COC(C)(C)C)NC(=O)c1ccc(/C=C2\SC(=O)NC2=O)cc1
- IC50 [1]: 85 µM
- IC50 (Acetylcholinesterase): 66 µM

SMILES: O=C1NC(=O)/C(=C/c2ccc(C(=O)O)cc2)S1
- IC50 [1]: > 100 µM
- IC50 (Acetylcholinesterase): > 100 µM

SMILES: CCCc1ccccc1NC(=O)[C@H](COCc1ccccc1)NC(=O)c1ccc(/C=C2\SC(=S)NC2=O)cc1
- IC50 [1]: 1.44 µM
- Ratio IC50 [5]: 17
- IC50 (Acetylcholinesterase): 25 µM
- Activity (Sus scrofa [3]): 25%

SMILES: CCCc1ccccc1NC(=O)[C@H](Cc1ccccc1)NC(=O)c1ccc(/C=C2\SC(=O)NC2=O)cc1
- IC50 [1]: 40 µM
- IC50 (Acetylcholinesterase): 14 µM

SMILES: CCCc1ccccc1OCC(O)COc1ccc(/C=C2\SC(=O)NC2=O)cc1 (racemic)
- IC50 [1]: 5.89 µM
- Ratio IC50 [5]: > 15
- IC50 (Acetylcholinesterase): > 100 µM
- Activity (Sus scrofa [3]): 17%

SMILES: CCCc1ccccc1NC(=O)[C@H](CO)NC(=O)c1ccc(/C=C2\SC(=O)NC2=O)cc1
- IC50 [1]: 5.7 µM
- Ratio IC50 [5]: > 15
- IC50 (Acetylcholinesterase): > 100 µM
- Activity (Sus scrofa [3]): 12%

SMILES: O=C1NC(=S)S/C1=C\c1ccc(C(=O)O)cc1
- IC50 [1]: > 100 µM
- IC50 (Acetylcholinesterase): > 100 µM

SMILES: CCCc1ccccc1NC(=O)[C@H](C)NC(=O)c1ccc(/C=C2\SC(=O)NC2=O)cc1
- IC50 [1]: 54 µM
- IC50 (Acetylcholinesterase): > 100 µM

SMILES: CCCc1ccccc1NC(=O)[C@H](Cc1ccc(O)cc1)NC(=O)c1ccc(/C=C2\SC(=S)NC2=O)cc1
- IC50 [1]: 14.5 µM
- IC50 (Acetylcholinesterase): 57 µM

SMILES: CCCc1ccccc1NC(=O)[C@H](Cc1ccccc1)NC(=O)c1ccc(/C=C2\SC(=S)NC2=O)cc1
- IC50 [1]: 40 µM
- IC50 (Acetylcholinesterase): 43 µM

SMILES: CCCc1ccccc1NC(=O)[C@H](C)NC(=O)c1ccc(/C=C2\SC(=S)NC2=O)cc1
- IC50 [1]: 50 µM
- IC50 (Acetylcholinesterase): > 100 µM

SMILES: CCCc1ccccc1NC(=O)[C@H](CO)NC(=O)c1ccc(/C=C2\SC(=S)NC2=O)cc1
- IC50 [1]: 31 µM
- IC50 (Acetylcholinesterase): > 100 µM

SMILES: O=C1NC(=O)/C(=C/c2ccccc2)S1
- IC50 [1]: > 100 µM
- IC50 (Acetylcholinesterase): > 100 µM
